Assay results as given in article PMC3020727 (The Journal of Biological Chemistry, 2010).

Legend:
RbAp48 [1] = settings: RbAp48 expressed in a reticulocyte lysate; cited from earlier work
[2] = tested on: RbAp48 mutants (E126A/E179A; E231A/D248A/N277A/E319A); assay: Pulldown of in vitro translated 35S-labeled mutant RbAp48 by biotinylated FOG-1-; assay type: binding
Method in brief: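 ³⁵S-labeled RbAp48 mutants made by coupled in vitro transcription/translation in rabbit reticulocyte lysate. About 10 μg biotinylated FOG-1-(1–15) on high-capacity streptavidin beads, in Tris pH 7.4, 300 mm NaCl, 0.5% IGEPAL and EDTA-free protease inhibitor. Lysate (15 μl, plus 45 μl ³⁵S-MTA-1 where stated) with 250 μl beads, 1 h, 4 °C. Bare-bead control; 10% input. Five washes; SDS-PAGE and autoradiography.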

RbAp48 [3] = assay: Binding of MBD3 N-terminal peptide to RbAp48; settings: data not shown

FOG-1-(1–15): chemically synthesized peptide, the 15 N-terminal amino acids of FOG-1
interaction with RbAp48 in GST pulldown assays (RbAp48 [1]): can interact | pulldown of E126A/E179A mutant RbAp48 in the presence of MTA-1 ([2]; 45 μl lysate with 35S-labeled MTA-1 added, Fig. 5B lane 10): could be recruited

MERKRWECPALPQGW [N-terminal peptide derived from MBD3]
binding to RbAp48 (RbAp48 [3]): does not bind measurably

biotinylated FOG-1-(1–15): FOG-1-(1–15) peptide bearing an N-terminal biotin tag, immobilized on streptavidin
pulldown of quadruple-point mutant RbAp48 (Glu-231, Asp-248, Asn-277, Glu-319) ([2]; biotinylated peptide on streptavidin beads, Fig. 5A): disrupts binding
